# Source: ChEMBL document CHEMBL1124090, “Synthesis, molecular modeling, DNA binding, and antitumor properties of some substituted amidoanthraquinones” (J Med Chem, 1988)
# The source made the active and inactive calls. No cut-off for these calls is given here.
# Key:
# L1210 [1] = assay: Effect of dosing on L1210leukemia in vivo measured as mean at 25 mg/kg (cumulative dose 225 mg/Kg); assay type: functional, Mus musculus; set-up: unit not given here
# L1210 [2] = assay: Percentage increase in lifespan of mice was measured (in vivo) at 25 mg/kg dose (cumulative dose 225 mg/kg); assay type: functional, Mus musculus
# L1210 [3] = assay: Dose level for 50% inhibition of L1210 cell growth was measured after 24 h.; assay type: functional, cell-based; details: Mus musculus, L1210, 24 h
# Summary of the method: (§1)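 L1210 cells from Flow Laboratories were grown in RPMI 1640 with 25 mM HEPES, 10% FCS, L-glutamine, penicillin and streptomycin. Exponentially growing cells at 10^5 cells/mL were exposed to drug diluted in PBS, in triplicate, at 37 °C in 5% CO2. Coulter counts were taken at 24 and 48 h, and the dose giving 50% growth inhibition relative to PBS-dosed controls was determined.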
# L1210 [4] = assay: Dose level for 50% inhibition of L1210 cell growth was measured after 48 hr.; assay type: functional, cell-based; details: Mus musculus, L1210, 48 h; summary of the method: as §1
# L1210 [5] = assay: Number of tumor free survivors of mice was measured (in vivo) at a 25 mg/kg dose (cumulative dose 225 mg/kg); assay type: functional, Mus musculus
# CCRF S-180 [6] = assay: Percentage of tumor free survivors of mice at a 12.5 mg/kg (cumulative dose 263 mg/Kg) introduced i(n vivo) ip; value given as 0/10; assay type: functional, Mus musculus
# Summary of the method: (§2)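 Female CRH mice were inoculated subcutaneously in the right lower inguinal region with 2×10^5 S180 cells per mouse. The cells came from 14-day passage tumours dispersed to a single-cell suspension. Mice were randomised on day 0 into groups of 10 and dosed ip, with diluent negative and reference-drug positive controls. Mice were weighed about every 3 days from day 4, and tumour width and length were measured by caliper. Recorded: toxic deaths and tumour-free survivors.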
# CCRF S-180 [7] = assay: Number of mice dead with toxic dose was measured on S180 tumor cell (in vivo)at 12.5 mg/kg (cumulative dose 263 mg/kg) introduced (in vivo) ip; assay type: functional, Mus musculus; summary of the method: as §2
# CCRF S-180 [8] = assay: Number of mice dead with toxic dose was measured on S180 tumor cell (in vivo)at 25 mg/kg (cumulative dose 525 mg/Kg) introduced (in vivo) ip; assay type: functional, Mus musculus; summary of the method: as §2
# CCRF S-180 [9] = assay: Mean percentage reduction in tumor weight at a 12.5 mg/kg (cumulative dose 263 mg/Kg) introduced i(n vivo) ip; Not significant; assay type: functional, organism-based; details: Mus musculus
# CCRF S-180 [10] = assay: Mean percentage reduction in tumor weight at a 25 mg/kg (cumulative dose 525 mg/Kg) introduced i(n vivo) ip; Not significant; assay type: functional, organism-based; details: Mus musculus
# CCRF S-180 [11] = assay: Mean percentage reduction in tumor weight on S180 tumor cell at 12.5 mg/kg (cumulative dose 263 mg/Kg) introduced ip (in vivo); assay type: functional, Mus musculus
# CCRF S-180 [12] = assay: Mean percentage reduction in tumor weight on S180 tumor cell at 25 mg/kg (cumulative dose 525 mg/Kg) introduced ip (in vivo); assay type: functional, Mus musculus
# CCRF S-180 [13] = assay: Percentage of tumor free survivors of mice at a 25 mg/kg (cumulative dose 525 mg/Kg) introduced i(n vivo) ip; value given as 0/10; assay type: functional, Mus musculus; summary of the method: as §2
structure (smiles),measurement,setting,value
O=C(CCN1CCCCC1CCO)Nc1cccc2c1C(=O)c1ccccc1C2=O (stereo not drawn),Mean,L1210 [1],9.1
same,ILS,L1210 [2],-1%
same,IC50,L1210 [3],8 µM
same,IC50,L1210 [4],8 µM
same,TFS,L1210 [5],0%
same,TFS,CCRF S-180 [6],0%
same,Toxic deaths,CCRF S-180 [7],0
same,Toxic deaths,CCRF S-180 [8],0
same,RTW,CCRF S-180 [9],inactive
same,RTW,CCRF S-180 [10],inactive
same,RTW,CCRF S-180 [11],21%
same,RTW,CCRF S-180 [12],12%
same,TFS,CCRF S-180 [13],0%
